These results are taken from publication PMC12216437 (Scientific Reports, 2025).

Series [1] deals with E. coli ATCC 8739. The experiment in a line: Resistance development assay. The class given is cell-based. The note with it: for fold increase in MIC: E. coli ATCC 8739, sub-MIC exposure; for MIC: Escherichia coli, ATCC8739.
The subject of series [2] is Wax Moth Larvae (Galleria mellonella). The experiment in a line: In vivo toxicity in larvae. The note with it: uninfected larvae, 4 × MIC of peptide 7, five-day observation. In a few lines:
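Uninfected Galleria mellonella larvae (250 ± 20 mg), ten per group, given test compound at 4 × MIC; PBS as vehicle-only group. Kept at 24 °C and survival scored every 24 h for five days.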

The test system of series [3] is E. coli ATCC 8739. The experiment in a line: Salts and serum sensitivity. Conditions: for MIC, NH4+: E. coli ATCC 8739, 6 μM NH4Cl; for MIC, Zn2+: E. coli ATCC 8739, 8 mM ZnCl2; for MBC, Serum 10% / MIC, Serum 10%: E. coli ATCC 8739, 10% FBS. The class given is cell-based.
In series [4] the test system is E. coli ATCC 8739. The experiment in a line: Thermal and trypsin sensitivity. Format: cell-based. Conditions: for MIC, 80 °C: E. coli ATCC 8739, peptide heated at 80 °C for 10 min, no trypsin; for MBC, Control / MIC, Control: E. coli ATCC 8739, untreated peptide.
Series [5] has as its system E. coli ATCC 8739. The experiment in a line: Cytoplasmic membrane depolarization assay. The class given is cell-based. Conditions: E. coli ATCC 8739, membrane depolarisation. In a few lines: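 E. coli ATCC 8739 washed twice and resuspended to OD600 0.05 in 5 mM HEPES (pH 7.4) with 20 mM glucose and 100 mM KCl. Cells incubated 1 h in the dark with Disc3(5) solution (20 µM). Baseline read every 1 min for 5 min ([…]/em 645 nm). Peptide at various concentrations or melittin control then added; read every 1 min for 15 min.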

The nature of a further series: LPS-binding assay. The note with it: BC displacement, peptide 0.5-32 μM. An outline of the steps:
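BODIPY-TR cadaverine displacement: LPS (25 µg/mL) preincubated with BC dye (2.5 µg/mL) for 4 h at room temperature. Peptides, with melittin as positive control, prepared at 0.5–32 µM in Tris–HCl pH 7.4 and combined with LPS–BC mixture for 1 h at 37 °C. Fluorescence read at ex 590/em 645 nm; triplicates, independent experiments.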

The mark [6] stands for this setting: E. coli ATCC 8739, 2.5 mM CaCl2.

In brackets after ≈: the same amount, converted by molar mass. Non-standard residues stand in square brackets, D forms with d. Residues, ends and D or L forms follow the SMILES beside them. hArg = N=C(N)NCCCC[C@H](N)C(=O)O

As for `CCn1cc(C(=O)O)c(=O)c2cc(F)c(N3CCNCC3)cc21` [Norfloxacin], the “fold increase in MIC” value with E. coli ATCC 8739 [1] (twenty passages (twenty days)) turned out to be 512 fold. Moreover, in the series on E. coli ATCC 8739 [1], the minimal inhibitory concentration (MIC) came out at 0.25 µM (≈ 0.0798 µg/mL).
With `CC[C@H](C)[C@H](NC(=O)[C@H](CO)NC(=O)[C@H](CO)NC(=O)[C@H](Cc1ccccc1)NC(=O)CN)C(=O)N[C@@H](Cc1ccccc1)C(=O)N[C@@H](CCCCNC(=N)N)C(=O)NCC(=O)N[C@H](C(=O)N[C@@H](C)C(=O)N[C@@H](CCCCNC(=N)N)C(=O)N[C@@H](Cc1ccccc1)C(=O)N[C@@H](C)C(=O)N[C@@H](CO)C(=O)N[C@@H](CCCCNC(=N)N)C(=O)NCC(=O)N[C@@H](CC(C)C)C(=O)NCC(=O)N[C@@H](CCCCNC(=N)N)C(N)=O)C(C)C` [Peptide 7, [hArg^7,11,15,19]-des-(Asp20-Cys37)-E2P] (H-GFSSIF[hArg]GVA[hArg]FAS[hArg]GLG[hArg]-NH2), the “effect on survival of larvae (toxicity)” value in series [2] is recorded as “did not affect the survival of the larvae”. For the same molecule, the “MIC, Fe3+” value with E. coli ATCC 8739 [3] (E. coli ATCC 8739, 4 μM FeCl3) stood at 2 µM. For the same molecule, in the series with E. coli ATCC 8739 [3], the MIC, NH4+ amounted to 2 µM; the MIC, Zn2+ is 4 µM; the MBC, Serum 10% stood at 4 µM; the MIC, Serum 10% worked out at 4 µM. Further, in the series with E. coli ATCC 8739 [3] (E. coli ATCC 8739, 0.5 mM KCl), the MIC, K+ is 2 µM. In addition, the MIC, Mg2+ with E. coli ATCC 8739 [3] (E. coli ATCC 8739, 1 mM MgCl2) was found to be 8 µM. In the series on E. coli ATCC 8739 [3] (setting [6]), the MBC, Ca2+ worked out at 64 µM and the MIC, Ca2+ was 64 µM. Moreover, in the series on E. coli ATCC 8739 [4], the MIC, 80 °C is 2 µM (≈ 4.19 µg/mL); the MBC, Control worked out at 2 µM (≈ 4.19 µg/mL); the MIC, Control is 2 µM (≈ 4.19 µg/mL).
Take `CNC(C)C1CCC(N)C(OC2C(N)CC(N)C(OC3OCC(C)(O)C(NC)C3O)C2O)O1` (stereo not drawn) [Gentamicin]: in the series on E. coli ATCC 8739 [1] (twenty passages (twenty days)), the “fold increase in MIC” value worked out at 32 fold. In the series with E. coli ATCC 8739 [1], this molecule gave an MIC of 2 µM (≈ 0.955 µg/mL).
On the same counts, the results for `CO/N=C(\C(=O)N[C@@H]1C(=O)N2C(C(=O)O)=C(COC(C)=O)CS[C@H]12)c1csc(N)n1` [Cefotaxime] are 32 fold and 1 µM (≈ 0.455 µg/mL).
Turning to `CC[C@H](C)[C@H](NC(=O)CN)C(=O)NCC(=O)N[C@@H](C)C(=O)N[C@H](C(=O)N[C@@H](CC(C)C)C(=O)N[C@@H](CCCCN)C(=O)N[C@H](C(=O)N[C@@H](CC(C)C)C(=O)N[C@H](C(=O)N[C@H](C(=O)NCC(=O)N[C@@H](CC(C)C)C(=O)N1CCC[C@H]1C(=O)N[C@@H](C)C(=O)N[C@@H](CC(C)C)C(=O)N[C@H](C(=O)N[C@@H](CO)C(=O)N[C@@H](Cc1c[nH]c2ccccc12)C(=O)N[C@H](C(=O)N[C@@H](CCCCN)C(=O)N[C@@H](CCCNC(=N)N)C(=O)N[C@@H](CCCCN)C(=O)N[C@@H](CCCNC(=N)N)C(=O)N[C@@H](CCC(N)=O)C(=O)N[C@@H](CCC(N)=O)C(N)=O)[C@@H](C)CC)[C@@H](C)CC)[C@@H](C)O)[C@@H](C)O)C(C)C)C(C)C` [Melittin], in the series on E. coli ATCC 8739 [5], the “concentration at maximum Disc3(5) fluorescence” value came to 2 µM and the “incubation time to maximum Disc3(5) fluorescence” value was found to be 3 min. Moreover, the “concentration at which LPS-binding affinity peaked” value in the series “LPS-binding assay” was determined as 16 µM. Further, in the series on E. coli ATCC 8739 [4] (E. coli ATCC 8739, 0.25 mg/mL trypsin), the “fold increase of MIC and MBC values” amounted to 32 fold. In the series with E. coli ATCC 8739 [4], this molecule registered an MIC, 80 °C of 2 µM (≈ 5.69 µg/mL); an MBC, Control of 2 µM (≈ 5.69 µg/mL); an MIC, Control of 2 µM (≈ 5.69 µg/mL).
For `C[C@H](NC(=O)[C@H](Cc1c[nH]c2ccccc12)NC(=O)CNC(=O)[C@H](CCCNC(=N)N)NC(=O)[C@H](Cc1c[nH]c2ccccc12)NC(=O)[C@H](Cc1c[nH]c2ccccc12)NC(=O)[C@H](CO)NC(=O)[C@H](CO)NC(=O)[C@H](Cc1c[nH]c2ccccc12)NC(=O)CN)C(=O)N[C@@H](CCCCN)C(=O)N[C@@H](Cc1c[nH]c2ccccc12)C(=O)N[C@@H](C)C(=O)N[C@@H](CO)C(=O)N[C@@H](CCCCN)C(=O)NCC(=O)N[C@@H](Cc1c[nH]c2ccccc12)C(=O)NCC(=O)N[C@@H](CCCCN)C(N)=O` [Peptide 6, [Trp^2,5,6,9,12,17]-des-(Asp20-Cys37)-E2P] (H-GWSSWWRGWAKWASKGWGK-NH2), in the series on E. coli ATCC 8739 [3], the MIC, NH4+ worked out at 4 µM; the MIC, Zn2+ worked out at 4 µM; the MBC, Serum 10% came to 4 µM; the MIC, Serum 10% stood at 4 µM. Moreover, in the series on E. coli ATCC 8739 [3] (E. coli ATCC 8739, 1 mM MgCl2), the MBC, Mg2+ stood at 32 µM and the MIC, Mg2+ worked out at 32 µM. For the same molecule, in the series with E. coli ATCC 8739 [3] (E. coli ATCC 8739, 20% FBS), the MBC, Serum 20% was 8 µM and the MIC, Serum 20% turned out to be 8 µM.
For `CO[C@H]1/C=C/O[C@@]2(C)Oc3c(C)c(O)c4c(O)c(c(/C=N/N5CCN(C)CC5)c(O)c4c3C2=O)NC(=O)/C(C)=C\C=C\[C@H](C)[C@H](O)[C@@H](C)[C@@H](O)[C@@H](C)[C@H](OC(C)=O)[C@@H]1C` [Rifampicin], in the series on E. coli ATCC 8739 [1] (within five passages), the “fold increase in MIC” value turned out to be 512 fold. For the same molecule, the MIC with E. coli ATCC 8739 [1] is 8 µM (≈ 6.58 µg/mL).
